SMILES strings stand for the structures.

Data set [1] deals with Matrix metalloproteinase-9 (Homo sapiens, UniProt P14780). Briefly: Inhibition of human recombinant MMP9 catalytic domain using Mca-Pro-Leu-Gly-Leu-Dpa-Ala-Arg-NH2 fluorogenic substrate. In a few lines: (§1)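 Recombinant human catalytic domains (MMP-2; MMP-9 lacking fibronectin type II insert and MMP-12, both E. coli-expressed) at 10 ng per well with fluorogenic substrate. Buffer: 50 mM Tris pH 7.4, 0.2 M NaCl, 10 mM CaCl₂, ZnCl₂, 0.05% v/v Brij-35. Fluorescence rise (ex 320/em 440 nm) read for 15 min at 20 °C over inhibitor series up to 1000 nM (or 100 µM). IC50 by sigmoidal fit, triplicate.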
Sequence of Matrix metalloproteinase-9 (P14780 whole entry, the tested form may be a part): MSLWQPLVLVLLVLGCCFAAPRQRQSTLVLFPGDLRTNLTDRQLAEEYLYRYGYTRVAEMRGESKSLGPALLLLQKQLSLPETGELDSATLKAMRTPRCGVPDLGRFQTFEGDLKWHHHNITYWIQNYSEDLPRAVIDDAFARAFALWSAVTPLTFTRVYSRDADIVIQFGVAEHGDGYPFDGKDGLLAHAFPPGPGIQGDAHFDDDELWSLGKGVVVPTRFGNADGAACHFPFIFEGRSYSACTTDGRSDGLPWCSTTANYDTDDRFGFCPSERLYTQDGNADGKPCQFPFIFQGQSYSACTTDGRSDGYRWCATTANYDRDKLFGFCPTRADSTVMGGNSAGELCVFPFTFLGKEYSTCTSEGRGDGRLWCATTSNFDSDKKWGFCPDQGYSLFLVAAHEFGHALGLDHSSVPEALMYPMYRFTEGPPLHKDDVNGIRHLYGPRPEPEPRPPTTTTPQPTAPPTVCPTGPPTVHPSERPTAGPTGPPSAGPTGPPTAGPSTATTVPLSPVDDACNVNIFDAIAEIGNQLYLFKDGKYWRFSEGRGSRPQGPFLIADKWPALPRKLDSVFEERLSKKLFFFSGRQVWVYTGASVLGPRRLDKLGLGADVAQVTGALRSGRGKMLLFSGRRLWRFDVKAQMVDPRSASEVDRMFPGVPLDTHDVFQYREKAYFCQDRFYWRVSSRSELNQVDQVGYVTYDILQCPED

Data set [2] deals with Macrophage metalloelastase (Homo sapiens, UniProt P39900). Briefly: Inhibition of human recombinant MMP12 catalytic domain Mca-Pro-Leu-Gly-Leu-Dpa-Ala-Arg-NH2 fluorogenic substrate. In a few lines: as §1
Sequence of Macrophage metalloelastase (P39900 whole entry, the tested form may be a part): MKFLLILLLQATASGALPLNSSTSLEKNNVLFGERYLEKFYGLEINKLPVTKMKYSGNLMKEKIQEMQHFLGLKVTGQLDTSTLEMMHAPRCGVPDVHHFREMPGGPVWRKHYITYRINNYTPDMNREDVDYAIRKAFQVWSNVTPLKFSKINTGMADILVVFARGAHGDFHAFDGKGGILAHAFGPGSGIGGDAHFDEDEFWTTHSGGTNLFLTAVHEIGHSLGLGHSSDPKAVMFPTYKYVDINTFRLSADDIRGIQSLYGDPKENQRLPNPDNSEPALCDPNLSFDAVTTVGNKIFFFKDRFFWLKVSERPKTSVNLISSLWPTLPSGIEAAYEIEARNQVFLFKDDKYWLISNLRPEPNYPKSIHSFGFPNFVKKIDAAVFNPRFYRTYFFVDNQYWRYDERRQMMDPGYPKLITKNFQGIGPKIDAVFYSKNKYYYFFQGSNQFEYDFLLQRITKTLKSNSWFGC
For data set [3], the target named is 72 kDa type IV collagenase (Homo sapiens, UniProt P08253). Briefly: Inhibition of human recombinant MMP2 catalytic domain using Mca-Pro-Leu-Gly-Leu-Dpa-Ala-Arg-NH2 fluorogenic substrate. The procedure, abridged:
as §1

The nature of data set [4]: Octanol-water partition coefficient, log P of the compound. Type of data set: physicochemical. The procedure, abridged: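 About 5 kBq [¹⁸F]FB-ML5 in saline was mixed with 495 µL PBS pH 7.4 and 500 µL n-octanol. Vortexed 5 min, centrifuged 5 min at 3000 rpm, then 100 µL of each layer gamma-counted. logP = log₁₀(cpm octanol/cpm aqueous), triplicate.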
Data set [5] is described as follows: Drug uptake in HT1080 cells xenografted mouse assessed as large intestine to plasma ratio after 90 mins in presence of non-radioactive ML5. It is filed as ADME, cell-based, HT-1080. The settings on record: large intestine and plasma. In a few lines:
(§2)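 Same HT1080 subcutaneous xenograft in male BALB/c nude mice. The tracer was co-injected with 2.5 mg/kg non-radioactive ML5 and scanned for 90 min. Organs and plasma were gamma-counted ex vivo at 90 min p.i. The tissue/plasma SUV_mean ratio was calculated. n = 6, mean SD, unpaired two-sided t-test against the group without ML5.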

Data set [6] is described as follows: Drug uptake in HT1080 cells xenografted mouse assessed as heart to plasma ratio after 90 mins in presence of non-radioactive ML5. It is filed as ADME, cell-based, HT-1080. The settings on record: heart and plasma. In a few lines: as §2
Data set [7] deals with Intestine. In words: Drug uptake in HT1080 cells xenografted mouse large intestine after 90 mins. The conditions noted are these: in vivo, 1.5 h. Type of data set: ADME, cell-based, HT-1080. In a few lines: (§3)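 Male BALB/c nu/nu mice, 7–8 weeks old, were given (2–2.5)×10⁶ HT1080 cells s.c. in the right shoulder in Matrigel/EMEM (1:1). They were used 14–21 days later at tumor volume 0.3–0.6 mL. [¹⁸F]FB-ML5 was given alone or co-injected with 2.5 mg/kg ML5. Tissues were weighed and gamma-counted. SUVmean = tissue MBq/g ÷ (injected MBq/body weight g). n = 6 per group, mean ± SD, unpaired t-test.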

The nature of data set [8]: Drug uptake in HT1080 cells xenografted mouse assessed as tumor to plasma ratio after 90 mins in presence of non-radioactive ML5. The settings on record: tumor and plasma. It is filed as ADME, cell-based, HT-1080. The procedure, abridged: as §2
Data set [9] relates to Intestine. Briefly: Drug uptake in HT1080 cells xenografted mouse small intestine after 90 mins. The settings on record: in vivo, 1.5 h. It is filed as ADME, cell-based, HT-1080. The procedure, abridged:
as §3

The test system of data set [10] is Lung. Briefly: Drug uptake in HT1080 cells xenografted mouse lung after 90 mins in presence of non-radioactive ML5. It is filed as ADME, cell-based, HT-1080. The settings on record: in vivo, 1.5 h. In a few lines:
as §3

Data set [11] in a line: Drug uptake in HT1080 cells xenografted mouse assessed as liver to plasma ratio after 90 mins. The conditions noted are these: liver and plasma. It is filed as ADME, cell-based, HT-1080. In a few lines: (§4)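 Male BALB/c nude mice, 7–8 weeks, with (2–2.5)×10⁶ HT1080 cells in Matrigel/EMEM injected subcutaneously into the right shoulder. Tracer injected when tumors reached 0.3–0.6 mL (14–21 days), followed by a 90 min microPET scan. Ex vivo: organs and plasma gamma-counted at 90 min p.i. SUV_mean for each tissue divided by plasma SUV_mean. n = 6, mean SD.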

A short description of data set [12]: Drug uptake in HT1080 cells xenografted mouse assessed as bone to plasma ratio after 90 mins in presence of non-radioactive ML5. Type of data set: ADME, cell-based, HT-1080. The conditions noted are these: bone and plasma. The procedure, abridged: as §2
Data set [13] in a line: Drug uptake in HT1080 cells xenografted mouse assessed as large intestine to plasma ratio after 90 mins. Type of data set: ADME, cell-based, HT-1080. The conditions noted are these: large intestine and plasma. In a few lines:
as §4

In data set [14] the test system is Heart. Briefly: Drug uptake in HT1080 cells xenografted mouse heart after 90 mins in presence of non-radioactive ML5. It is filed as ADME, cell-based, HT-1080. The conditions noted are these: in vivo, 1.5 h. In a few lines:
as §3

Data set [15] in a line: Drug uptake in HT1080 cells xenografted mouse assessed as tumor to plasma ratio after 90 mins. It is filed as ADME, cell-based, HT-1080. The settings on record: tumor and plasma. The procedure, abridged: as §4
Data set [16] deals with Lung. Briefly: Drug uptake in HT1080 cells xenografted mouse lung after 90 mins. Type of data set: ADME, cell-based, HT-1080. The conditions noted are these: in vivo, 1.5 h. In a few lines: as §3
For data set [17], the system named is Bone. Briefly: Drug uptake in HT1080 cells xenografted mouse bone after 90 mins in presence of non-radioactive ML5. It is filed as ADME, cell-based, Bone element, HT-1080. The settings on record: in vivo, 1.5 h. In a few lines: as §3
Data set [18] relates to Tumour. Briefly: Drug uptake in HT1080 cells xenografted mouse tumor after 90 mins in presence of non-radioactive ML5. Type of data set: ADME, Neoplasm, HT-1080. The conditions noted are these: in vivo, 1.5 h. In a few lines:
as §3

The test system of data set [19] is Heart. In words: Drug uptake in HT1080 cells xenografted mouse heart after 90 mins. Type of data set: ADME, cell-based, HT-1080. The settings on record: in vivo, 1.5 h. In a few lines:
as §3

The subject of data set [20] is Liver. In words: Drug uptake in HT1080 cells xenografted mouse liver after 90 mins in presence of non-radioactive ML5. It is filed as ADME, cell-based, HT-1080. The conditions noted are these: in vivo, 1.5 h. In a few lines: as §3
Data set [21] has as its system Plasma. Briefly: Drug uptake in HT1080 cells xenografted mouse plasma after 90 mins. It is filed as ADME, cell-based, HT-1080. The conditions noted are these: in vivo, 1.5 h. In a few lines: as §3
The test system of data set [22] is Bone. Briefly: Drug uptake in HT1080 cells xenografted mouse bone after 90 mins. Type of data set: ADME, cell-based, Bone element, HT-1080. The settings on record: in vivo, 1.5 h. The procedure, abridged: as §3
Data set [23] has as its system Liver. Briefly: Drug uptake in HT1080 cells xenografted mouse liver after 90 mins. Type of data set: ADME, cell-based, HT-1080. The settings on record: in vivo, 1.5 h. In a few lines:
as §3

Data set [24] can be described thus: Drug uptake in HT1080 cells xenografted mouse assessed as heart to plasma ratio after 90 mins. It is filed as ADME, cell-based, HT-1080. The conditions noted are these: heart and plasma. In a few lines:
as §4

For data set [25], the system named is Plasma. Briefly: Drug uptake in HT1080 cells xenografted mouse plasma assessed as parent compound after 90 mins. Type of data set: ADME, cell-based, HT-1080. The settings on record: in vivo, 1.5 h. In a few lines: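 Parent fraction in plasma of control HT1080-bearing mice at 90 min p.i. Plasma (250 µL) was deproteinized with 750 µL ACN, centrifuged 3 min at 3000 rpm and filtered (0.22 µm). Analysed by semi-preparative reverse-phase HPLC with radioactivity detection; % intact tracer of total plasma radioactivity, n = 2.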

Data set [26] in a line: Drug uptake in HT1080 cells xenografted mouse assessed as bone to plasma ratio after 90 mins. It is filed as ADME, cell-based, HT-1080. The settings on record: bone and plasma. In a few lines:
as §4

Data set [27] has as its system Intestine. In words: Drug uptake in HT1080 cells xenografted mouse large intestine after 90 mins in presence of non-radioactive ML5. It is filed as ADME, cell-based, HT-1080. The settings on record: in vivo, 1.5 h. The procedure, abridged: as §3
The nature of data set [28]: Drug uptake in HT1080 cells xenografted mouse assessed as liver to plasma ratio after 90 mins in presence of non-radioactive ML5. It is filed as ADME, cell-based, HT-1080. The settings on record: liver and plasma. The procedure, abridged: as §2
Data set [29] concerns Tumour. Briefly: Drug uptake in HT1080 cells xenografted mouse tumor after 90 mins. Type of data set: ADME, Neoplasm, HT-1080. The conditions noted are these: in vivo, 1.5 h. The procedure, abridged: as §3
Data set [30] deals with Plasma. Briefly: Drug uptake in HT1080 cells xenografted mouse plasma after 90 mins in presence of non-radioactive ML5. Type of data set: ADME, cell-based, HT-1080. The settings on record: in vivo, 1.5 h. In a few lines: as §3

Sequence of 72 kDa type IV collagenase (P08253 whole entry, the tested form may be a part): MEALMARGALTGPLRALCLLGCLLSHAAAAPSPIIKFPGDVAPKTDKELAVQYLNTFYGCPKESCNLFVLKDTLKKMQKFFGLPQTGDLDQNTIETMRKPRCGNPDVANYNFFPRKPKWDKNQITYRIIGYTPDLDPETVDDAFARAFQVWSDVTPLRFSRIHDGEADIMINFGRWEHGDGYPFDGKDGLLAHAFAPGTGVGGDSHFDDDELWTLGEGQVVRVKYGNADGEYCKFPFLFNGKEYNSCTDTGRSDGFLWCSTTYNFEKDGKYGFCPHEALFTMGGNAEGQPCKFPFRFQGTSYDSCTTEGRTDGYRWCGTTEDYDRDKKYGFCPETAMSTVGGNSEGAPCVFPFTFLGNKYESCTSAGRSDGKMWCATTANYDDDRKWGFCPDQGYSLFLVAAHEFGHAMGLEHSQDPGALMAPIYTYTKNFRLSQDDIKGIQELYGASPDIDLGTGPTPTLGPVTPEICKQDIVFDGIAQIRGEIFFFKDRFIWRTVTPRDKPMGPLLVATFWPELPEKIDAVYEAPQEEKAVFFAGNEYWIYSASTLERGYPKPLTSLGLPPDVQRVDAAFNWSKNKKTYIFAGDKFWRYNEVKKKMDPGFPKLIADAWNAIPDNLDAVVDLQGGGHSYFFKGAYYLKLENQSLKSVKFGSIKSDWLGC

For the compound `CC(C)C[C@H](CC(=O)NOC(=O)c1ccc(F)cc1)C(=O)N[C@@H](Cc1ccccc1)C(=O)N[C@@H](CCCCNC(=O)c1ccc(F)cc1)C(N)=O`, the IC50 in [1] was 1490 nM.

On to `CC(C)C[C@H](CC(=O)NO)C(=O)N[C@@H](Cc1ccccc1)C(=O)N[C@@H](CCCCN)C(N)=O`, for which the IC50 is 2 nM in data set [2], 7.4 nM in [3] and 19.5 nM in data set [1].

Turning to `CC(C)C[C@H](CC(=O)NO)C(=O)N[C@@H](Cc1ccccc1)C(=O)N[C@@H](CCCCNC(=O)c1ccc(F)cc1)C(N)=O`, the IC50 was 138 nM in [2], 12.5 nM in data set [3] and 31.5 nM in data set [1].

In data set [4], `CC(C)C[C@H](CC(=O)NO)C(=O)N[C@@H](Cc1ccccc1)C(=O)N[C@@H](CCCCNC(=O)c1ccc([18F])cc1)C(N)=O` registered a logP of 1.11. Further, the Kp at 1.5 h in data set [5] was 14.8; in data set [6], 0.235; in data set [8], 0.231; in data set [11], 19.2; in data set [12], 0.09; in data set [13], 7.83. Besides, the Kp at 1.5 h in data set [15] came out at 0.597; in [24], 0.482; in data set [26] it was 0.179; in data set [28] it was 10.9. Besides, the SUV in data set [7] is 1.8; in [9] it was 5.207; in data set [10], 0.106; in data set [14], 0.043; in data set [16], 0.254; in [17], 0.017. Further, the SUV in data set [18] was 0.041; in data set [19] it was 0.111; in data set [20] it was 2; in data set [21] it was 0.238; in data set [22], 0.041; in data set [23], 4.58. In addition, the SUV in data set [27] is 2.75; in [29], 0.145; in [30], 0.185. The Drug uptake in data set [25] is 23.2%.

One may read the IC50 as the concentration that inhibits the measured activity by half. A word on the logP: it is the decadic logarithm of the partition coefficient of the neutral form, usually between octanol and water. A high value points to higher lipophilicity. By Kp is commonly meant tissue or fluid exposure divided by exposure in the circulation.

The values are drawn from ChEMBL document CHEMBL3352502, “A dual inhibitor of matrix metalloproteinases and a disintegrin and metalloproteinases, [¹⁸F]FB-ML5, as a molecular probe for non-invasive MMP/ADAM-targeted imaging” (Bioorg Med Chem, 2015).
